From ChEMBL document CHEMBL1124832, “Functionalized congener approach for the design of novel muscarinic agents. Synthesis and pharmacological evaluation of N-methyl-N-[4-(1-pyrrolidinyl)-2-butynyl] amides” (J Med Chem, 1990)

Tests used:
[1] = target: Muscarinic acetylcholine receptor M3 (Homo sapiens) (UniProt P20309); experiment: Percent binding affinity at muscarinic acetylcholine receptor M3 from SK-N-SH human neuroblastoma cells in presence of [3H]NMS; type: cell-based
Procedure, shortened: (§1)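 Crude membranes from confluent cells, lysed in 2 mM Tris-HCl (pH 7.1)/1 mM EDTA, homogenized, spun at 50000 g and stored at -70 °C. Membranes (150-300 µg protein) incubated 90 min at 37 °C with 0.5 nM [3H]NMS and 100 µM compound in DMEM-Hepes, then filtered on GF/B. Nonspecific binding taken with 1 µM atropine. Reported as percent displacement; two or three trials in triplicate.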

[2] = target: T1, Muscarinic acetylcholine receptor M4 (Rattus norvegicus) (UniProt P08485); experiment: Percent inhibition against muscarinic acetylcholine receptor M4 from NG108-15 cell line; type: cell-based; set-up: concentration or dose not given beside the values
T1 sequence (whole entry): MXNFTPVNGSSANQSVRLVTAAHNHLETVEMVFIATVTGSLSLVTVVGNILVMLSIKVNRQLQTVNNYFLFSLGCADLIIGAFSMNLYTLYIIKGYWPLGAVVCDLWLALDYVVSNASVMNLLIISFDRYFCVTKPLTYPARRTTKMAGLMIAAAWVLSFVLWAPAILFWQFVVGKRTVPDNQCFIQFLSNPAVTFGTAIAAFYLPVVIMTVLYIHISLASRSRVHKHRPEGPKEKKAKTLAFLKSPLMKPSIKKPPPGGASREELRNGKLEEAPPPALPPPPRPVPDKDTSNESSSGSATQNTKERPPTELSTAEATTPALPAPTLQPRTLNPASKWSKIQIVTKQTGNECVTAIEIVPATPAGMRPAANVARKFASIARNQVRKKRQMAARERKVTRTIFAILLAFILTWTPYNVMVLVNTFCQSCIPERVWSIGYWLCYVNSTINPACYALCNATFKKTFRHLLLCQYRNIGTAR
Procedure, shortened: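 NG108-15 cells grown to 90% confluence and preincubated 10 min at 37 °C in 1 mM IBMX in DMEM-Hepes. Compound (100 µM final) and PGE1 (5 µM final) were added for 15 min at 37 °C. cAMP was extracted in 0.1 N HCl for 30 min at room temperature, lyophilized and measured by radioimmunoassay. Reported as percent inhibition versus no-compound control; three trials in triplicate.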

[3] = target: T1, Muscarinic acetylcholine receptor M4 (Rattus norvegicus); experiment: Binding affinity at muscarinic acetylcholine receptor M4 from NG108-15 cell line in presence of [3H]-NMS; type: cell-based; procedure, shortened: as §1
[4] = target: Muscarinic acetylcholine receptor M3 (Homo sapiens) (UniProt P20309); experiment: Percent increase in [3H]myo-inositol at muscarinic acetylcholine receptor M3 from SK-N-SH human neuroblastoma cells; type: cell-based; set-up: concentration or dose not given beside the values
Procedure, shortened: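 SK-N-SH cells grown in DMEM with 10% newborn calf serum and plated at 100000 cells/well. After 24 h they were labeled overnight with [3H]-myo-inositol (2 µCi/well). Cells were rinsed and preincubated 5 min at 37 °C in 10 mM LiCl DMEM-Hepes, then exposed to 100 µM final compound for 30 min at 37 °C. Reported as percent increase relative to oxotremorine M (100%); two or three trials in triplicate.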

SK-N-SH = experiment: Percent inhibition of stimulation of PI turnover of Oxotremorine M (100 uM) in SK-N-SH cells at 100 uM; type: functional, Homo sapiens
[5] = target: Muscarinic acetylcholine receptor; experiment: Binding affinity was determined using [3H]-NMS for Muscarinic acetylcholine receptor in SK-N-SH neuroblastoma cells; type: cell-based, Homo sapiens
Procedure, shortened: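 SK-N-SH crude membranes from hypotonic lysis (2 mM Tris-HCl pH 7.1, 1 mM EDTA), 50000 g pellets. Competition used varied compound concentrations with 1 nM [3H]NMS in DMEM-Hepes, 60 min at 37°C, then GF/B filtration. Atropine defined nonspecific binding. Ki was obtained by Cheng-Prusoff from the [3H]NMS Kd (saturation, 10 min at 37°C). Means ± SEM of three determinations in duplicate.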

Chain of Muscarinic acetylcholine receptor M3 (Homo sapiens) (P20309 whole entry, looked up): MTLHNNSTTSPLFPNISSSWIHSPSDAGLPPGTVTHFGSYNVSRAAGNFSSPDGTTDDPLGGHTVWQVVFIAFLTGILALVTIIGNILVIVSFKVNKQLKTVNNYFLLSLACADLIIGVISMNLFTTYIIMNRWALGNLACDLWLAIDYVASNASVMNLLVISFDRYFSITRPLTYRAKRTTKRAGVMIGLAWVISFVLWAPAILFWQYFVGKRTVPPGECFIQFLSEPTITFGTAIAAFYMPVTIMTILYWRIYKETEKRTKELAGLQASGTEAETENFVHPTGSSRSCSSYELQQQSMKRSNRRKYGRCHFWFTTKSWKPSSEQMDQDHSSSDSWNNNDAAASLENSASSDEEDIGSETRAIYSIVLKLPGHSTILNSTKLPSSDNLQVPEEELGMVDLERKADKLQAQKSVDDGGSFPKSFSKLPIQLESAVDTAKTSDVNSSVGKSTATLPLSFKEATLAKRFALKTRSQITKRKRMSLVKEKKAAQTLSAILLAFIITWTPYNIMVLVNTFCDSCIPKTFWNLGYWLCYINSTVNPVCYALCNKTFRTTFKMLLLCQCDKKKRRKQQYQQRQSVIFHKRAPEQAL

SMILES	Affinity [1] [%]	Activity [2] [%]	Affinity [3] [%]	Activity [4] [%]	Inhibition (SK-N-SH) [%]	Ki [5] [µM]
CN(CC#CCN1CCCC1)C(=O)CCCNC(=O)c1ccccc1	30.3	< 1	27.7	< 1	–	–
C[N+](C)(C)CC#CCN1CCCC1=O	52.1	64.1	96.2	100	–	–
CN(CC#CCN1CCCC1)C(=O)CCN.O=C(O)C(F)(F)F.O=C(O)C(F)(F)F	18.1	20.8	15.1	< 1	20	–
CC(=O)NCCC(=O)N(C)CC#CCN1CCCC1.O=C(O)C(=O)O	67.4	10.2	67.7	< 1	43	–
CN(CC#CCN1CCCC1)C(=O)CCCCNC(=O)OC(C)(C)C	32.1	0.5	26.7	1	–	–
CC(=O)NCCCC(=O)N(C)CC#CCN1CCCC1	15.6	8	19.1	14	–	–
CN(CC#CCN1CCCC1)C(=O)CCCN	20	3.7	12.1	< 1	–	–
CN(CC#CCN1CCCC1)C(=O)CCCNC(=O)CN	47	< 1	31	7	–	–
CN(CC#CCN1CCCC1)C(=O)CCCCCNC(=O)CCN	70.5	< 1	56.8	7	–	–
CN(CC#CCN1CCCC1)C(=O)CCCNC(=O)CCNC(=O)OC(C)(C)C	39.2	< 1	38.8	< 1	–	–
CN(CC#CCN1CCCC1)C(=O)CCCCCNC(=O)CN	65	< 1	57	< 1	–	–
CN(CC#CCN1CCCC1)C(=O)CCC(=O)O	6	< 1	0	< 1	–	–
CN(CC#CCN1CCCC1)C(=O)c1ccccc1	40	< 1	25	8	–	–
CN(CC#CCN1CCCC1)C(=O)CCCCCCNC(=O)OC(C)(C)C.O=C(O)C(=O)O	81.4	< 1	77.9	< 1	–	10.9
CN(CC#CCN1CCCC1)C(=O)CCCCCN.O=C(O)C(F)(F)F.O=C(O)C(F)(F)F	55.9	14.3	37.9	< 1	47	–
CN(CC#CCN1CCCC1)C(=O)CCCNC(=O)OC(C)(C)C	32.1	3.5	24.4	< 1	–	–
CC(=O)NCCCCCC(=O)N(C)CC#CCN1CCCC1	17.4	3	22.7	1	–	–
CN(CC#CCN1CCCC1)C(=O)CCNC(=O)OC(C)(C)C	45.1	12.5	36.3	< 1	–	–
CN(CC#CCN1CCCC1)C(=O)CCCCCCCNC(=O)OC(C)(C)C.O=C(O)C(=O)O	92.1	< 1	89	< 1	–	4.9
CN(CC#CCN1CCCC1)C(=O)CCCCN.O=C(O)C(F)(F)F.O=C(O)C(F)(F)F	34.4	15.8	22.4	< 1	44	–

SMILES	Affinity [1] [%]	Activity [2] [%]	Affinity [3] [%]	Activity [4] [%]	Inhibition (SK-N-SH) [%]	Ki [5] [µM]
CN(CC#CCN1CCCC1)C(=O)CCCNC(=O)CNC(=O)OC(C)(C)C	37.5	< 1	24.4	< 1	–	–
CN(CC#CCN1CCCC1)C(=O)CCCCCNC(=O)CCNC(=O)OC(C)(C)C	59.1	< 1	57.3	< 1	–	–
CC(=O)NCCCCC(=O)N(C)CC#CCN1CCCC1	29.4	5.2	17.9	< 1	–	–
COC(=O)CCC(=O)N(C)CC#CCN1CCCC1	28	< 1	7	< 1	–	–
CN(CC#CCN1CCCC1)C(=O)c1cccc(Cl)c1	55	< 1	34	4	–	–
CN(CC#CCN1CCCC1)C(=O)CCCNC(=O)CCN	40.5	< 1	29	7	–	–
CN(CC#CCN1CCCC1)C(=O)CCCCCCCN.O=C(O)C(F)(F)F.O=C(O)C(F)(F)F	93.7	< 1	92.3	< 1	–	1.4
CC(=O)NCCCCCCCC(=O)N(C)CC#CCN1CCCC1	59.1	< 1	50.4	< 1	–	–
CC(=O)N(C)CC#CCN1CCCC1	88.8	63.2	79.6	48	–	4.96
CN(CC#CCN1CCCC1)C(=O)CCCCCNC(=O)OC(C)(C)C	39.1	< 1	31.9	< 1	–	–
CC(=O)N(C)C(C)C#CCN1CCCC1 (stereo unspecified)	99	36	97	< 1	–	0.33
CC(=O)NCC(=O)N(C)CC#CCN1CCCC1	12.5	14.1	24	8	–	–
CN(CC#CCN1CCCC1)C(=O)CNC(=O)OC(C)(C)C	40	7	32.6	< 1	–	–
CN(CC#CCN1CCCC1)C(=O)CCCCCNC(=O)CNC(=O)OC(C)(C)C	52.6	< 1	52.3	3	–	–
CC(=O)NCCCCCCC(=O)N(C)CC#CCN1CCCC1	24.6	6.9	20.4	1	–	–
CN(CC#CCN1CCCC1)C(=O)CCCCCNC(=O)c1ccccc1	51.7	< 1	52.8	< 1	–	–
CN(CC#CCN1CCCC1)C(=O)CN	17.3	26.1	23.5	< 1	–	–
CN(CC#CCN1CCCC1)C(=O)CCC(=O)NCCN	25	< 1	14	< 1	–	–
CN(CC#CCN1CCCC1)C(=O)CCCCCCN.O=C(O)C(F)(F)F.O=C(O)C(F)(F)F	81.9	3	72.1	< 1	–	6.7
